Test results taken from ChEMBL document CHEMBL1255558, “Bis-alkylamine quindolone derivatives as new antimalarial leads” (Bioorg Med Chem Lett, 2010).

Columns and labels:
[1] = Selectivity ratio of IC50 for human HepG2A16 cells to IC50 for Plasmodium falciparum W2; assay type: ADME
In short: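 Ratio of HepG2 A16 cytotoxicity IC₅₀ (48 h) to W2 IC₅₀. The W2 assay used sorbitol-synchronized ring stages at 1% parasitemia in human RBCs, 48 h at 37 °C in RPMI-1640 with 25 mM HEPES pH 7.4 and 10% heat-inactivated human serum. Cells were then fixed in 2% HCHO, stained with 1 nM YOYO-1 and counted by flow cytometry.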

[2] = Cytotoxicity against human HepG2A16 cells; assay type: cell-based
In short: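 HepG2 A16 human hepatic cells seeded at 1 × 10⁴ cells/well and exposed to a range of concentrations for 48 h under standard culture conditions. IC₅₀ (50% growth inhibition) read from plots of degree of cell injury against concentration.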

[3] = tested on: Plasmodium falciparum; assay: Antimalarial activity against chloroquine-resistant Plasmodium falciparum W2; assay type: functional, organism-based
In short: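 Ring-stage parasites (1% parasitaemia in human red cells, sorbitol-synchronised) exposed to compounds for 48 h at 37 °C in RPMI-1640 with 25 mM HEPES pH 7.4 and 10% heat-inactivated human serum. Cells then fixed in 2% HCHO/PBS, stained with 1 nM YOYO-1 in PBS containing 100 mM NH₄Cl and 0.1% Triton X-100, and counted by flow cytometry (ex 488/em 520 nm). IC50 derived by curve fitting.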

[4] = Binding to hematin monomer

Row | Structure (SMILES) | selectivity ratio [1] | IC50 [2] [µM] | IC50 [3] [µM] | log Kass [4]
1 | CCN(CC)CCOc1c2ccccc2nc2c3ccccc3n(CCN(CC)CC)c12 | 12 | 7 | 0.539 | 4.9
2 | CCN(CC)CCn1c2ccccc2c2c1c(=O)c1ccc(Cl)cc1n2CCN(CC)CC | 33 | 7 | 0.202 | 4.9
3 | CCN(CC)CCn1c2ccccc2c2c1c(=O)c1ccccc1n2CCN(CC)CC | 16 | 4.33 | 0.267 | 4.9
4 | CCN(CC)CCOc1c2ccc(Cl)cc2nc2c1[nH]c1ccc(Cl)cc12 | – | – | 0.55 | –
5 | O=c1c2ccc(Cl)cc2[nH]c2c1[nH]c1ccccc12 | – | – | 8.42 | 5
6 | CCN(CC)CCOc1c2ccccc2nc2c1[nH]c1ccccc12 | 3.6 | 9 | 2.64 | 5
7 | O=c1c2ccc(Cl)cc2[nH]c2c1[nH]c1ccc(Cl)cc12 | – | – | > 10 | 4.9
8 | CCN(CC)CCn1c2ccc(Cl)cc2c2c1c(=O)c1ccc(Cl)cc1n2CCN(CC)CC | 31 | 11 | 0.334 | 5.1
9 | CCN(CC)CCOc1c2ccc(Cl)cc2nc2c3ccccc3n(CCN(CC)CC)c12 | 44 | 8 | 0.186 | 4.9
10 | CCN(CC)CCOc1c2ccc(Cl)cc2nc2c3cc(Cl)ccc3n(CCN(CC)CC)c12 | 98 | 5 | 0.051 | 5.2
11 | O=c1c2ccccc2[nH]c2c1[nH]c1ccccc12 | < 2 | 21 | > 10 | 4.7
12 | CCN(CC)CCOc1c2ccc(Cl)cc2nc2c1[nH]c1ccccc12 | – | – | 1.33 | 5.1
